Test results published in ChEMBL document CHEMBL5236609, “Optimization of 1,2,4-Triazole-3-thiones toward Broad-Spectrum Metallo-β-lactamase Inhibitors Showing Potent Synergistic Activity on VIM- and NDM-1-Producing Clinical Isolates” (J Med Chem, 2022).

Test system: not listed separately
Test: Inhibition of bacterial VIM-2 (unknown origin) expressed in Escherichia coli EXPRESS BL21(DE3) assessed as inhibition constant by measuring rate of substrate hydrolysis by UV-visible spectrophotometry
Set-up: species or system Bacteria
Conditions: not given
In short: (§1)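 Reporter-substrate assay with purified MBL (1–70 nM final) in 50 mM HEPES pH 7.5 at 30 °C. […] Inhibitor 0.5–1000 μM final. Ki derived from the v0/vi vs [I] slope assuming competitive inhibition, or from a Dixon plot. Ki given when inhibition >70%, otherwise % inhibition at 100 μM. Triplicate.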
For `Cn1cncc1CN(Cc1c[nH]cn1)[C@@H](CCCn1c(-c2ccccc2)n[nH]c1=S)C(=O)O`, the Ki was 3.2 µM.

Test system: Bacteria
Test: Inhibition of bacterial IMP-1 (unknown origin) expressed in Escherichia coli EXPRESS BL21(DE3) assessed as inhibition constant by measuring rate of substrate hydrolysis at 100 uM by UV-visible spectrophotometry relative to control
Conditions: not given
In short: as §1
In the case of `O=C(O)[C@H](CCCn1c(-c2ccccc2)n[nH]c1=S)NCc1ccccc1`, the inhibition is reported as less than 30%.
Work on `Cc1[nH]cnc1CN[C@@H](CCCn1c(-c2ccccc2)n[nH]c1=S)C(=O)O` yielded an inhibition of less than 30%.
`O=C(O)[C@H](CCCn1c(-c2ccccc2)n[nH]c1=S)NCc1c[nH]cn1` showed an inhibition of less than 30%.
With `O=C(O)[C@H](CCCn1c(-c2ccccc2)n[nH]c1=S)NCc1ccccn1` the inhibition was 34%.
With `O=C(O)[C@H](CCCn1c(-c2ccccc2)n[nH]c1=S)NCc1c[nH]c2ccccc12` the inhibition was less than 30%.
For `O=C(O)[C@H](CCCCn1c(-c2ccccc2)n[nH]c1=S)NCc1c[nH]cn1`, the inhibition was 44%.
For `O=C(O)[C@H](CCCn1c(-c2ccccc2)n[nH]c1=S)NCc1cscn1`, the inhibition was 47%.
Molecule `Cn1cncc1CN(Cc1c[nH]cn1)[C@@H](CCCn1c(-c2ccccc2)n[nH]c1=S)C(=O)O` has an inhibition of 50%.

Test system: Klebsiella pneumoniae
Test: Antimicrobial activity against blaVIM-4-producing multidrug-resistant Klebsiella pneumoniae VA-416/02 clinical isolate assessed as meropenem MIC at 32 ug/ml by broth microdilution method (reference value: […] ug/ml)
Type: functional
Conditions: dose 32 µg/ml
In short: (§2)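 Inoculum was 5×10^4 CFU/well. Each inhibitor was present at a fixed 32 μg/mL, and MICs were also taken without inhibitor.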
Work on `O=C(O)[C@H](CCCn1c(-c2ccccc2)n[nH]c1=S)NCc1c[nH]cn1` yielded an MIC of 4 µg/mL.
Work on `Cn1cncc1CN(Cc1c[nH]cn1)[C@@H](CCCn1c(-c2ccccc2)n[nH]c1=S)C(=O)O` yielded an MIC of 4 µg/mL.

Test system: not listed separately
Test: Inhibition of bacterial VIM-1 (unknown origin) expressed in Escherichia coli EXPRESS BL21(DE3) assessed as inhibition constant by measuring rate of substrate hydrolysis by UV-visible spectrophotometry
Set-up: species or system Bacteria
Conditions: not given
In short: as §1
For `O=C(O)[C@H](CCCCn1c(-c2ccccc2)n[nH]c1=S)NCc1c[nH]cn1`, the Ki was 1.8 µM.
Work on `Cn1cncc1CN(Cc1c[nH]cn1)[C@@H](CCCn1c(-c2ccccc2)n[nH]c1=S)C(=O)O` yielded a Ki of 4.4 µM.

Test system: Klebsiella pneumoniae
Test: Antimicrobial activity against blaVIM-1-producing multidrug-resistant Klebsiella pneumoniae K47-25 clinical isolate assessed as meropenem MIC at 32 ug/ml by broth microdilution method (reference value: […] ug/ml)
Type: functional
Conditions: dose 32 µg/ml
In short: as §2
Work on `O=C(O)[C@H](CCCn1c(-c2ccccc2)n[nH]c1=S)NCc1c[nH]cn1` yielded an MIC of 2 µg/mL.
Molecule `Cn1cncc1CN(Cc1c[nH]cn1)[C@@H](CCCn1c(-c2ccccc2)n[nH]c1=S)C(=O)O` has an MIC of 2 µg/mL.

Test system: Bacteria
Test: Inhibition of bacterial NDM-1 (unknown origin) expressed in Escherichia coli EXPRESS BL21(DE3) assessed as inhibition constant by measuring rate of substrate hydrolysis at 100 uM by UV-visible spectrophotometry relative to control
Conditions: not given
In short: as §1
Molecule `O=C(O)[C@H](CCCn1c(-c2ccccc2)n[nH]c1=S)NCc1ccccc1` has an inhibition of less than 30%.
`Cc1[nH]cnc1CN[C@@H](CCCn1c(-c2ccccc2)n[nH]c1=S)C(=O)O` showed an inhibition of less than 30%.
Molecule `O=C(O)[C@H](CCCn1c(-c2ccccc2)n[nH]c1=S)NCc1c[nH]cn1` has an inhibition of 35%.
`O=C(O)[C@H](CCCn1c(-c2ccccc2)n[nH]c1=S)NCc1c[nH]c2ccccc12` gave an inhibition of less than 30%.
`O=C(O)[C@H](CCCn1c(-c2ccccc2)n[nH]c1=S)NCc1cscn1` gave an inhibition of less than 30%.
With `Cn1cncc1CN(Cc1c[nH]cn1)[C@@H](CCCn1c(-c2ccccc2)n[nH]c1=S)C(=O)O` the inhibition was 66%.

Test system: Pseudomonas aeruginosa
Test: Antimicrobial activity against blaVIM-2-producing multidrug-resistant Pseudomonas aeruginosa VA-182/00 clinical isolate assessed as meropenem MIC at 32 ug/ml by broth microdilution method (reference value: 128 ug/ml)
Type: functional
Conditions: dose 32 µg/ml
In short: as §2
With `O=C(O)[C@H](CCCn1c(-c2ccccc2)n[nH]c1=S)NCc1c[nH]cn1` the MIC was 128 µg/mL.
In the case of `Cn1cncc1CN(Cc1c[nH]cn1)[C@@H](CCCn1c(-c2ccccc2)n[nH]c1=S)C(=O)O`, the MIC is reported as 128 µg/mL.

Test system: Bacteria
Test: Inhibition of bacterial VIM-4 (unknown origin) expressed in Escherichia coli EXPRESS BL21(DE3) assessed as inhibition constant by measuring rate of substrate hydrolysis at 100 uM by UV-visible spectrophotometry relative to control
Conditions: not given
In short: as §1
`O=C(O)[C@H](CCCn1c(-c2ccccc2)n[nH]c1=S)NCc1ccccc1` gave an inhibition of less than 30%.
Molecule `Cc1[nH]cnc1CN[C@@H](CCCn1c(-c2ccccc2)n[nH]c1=S)C(=O)O` has an inhibition of less than 30%.
Work on `O=C(O)[C@H](CCCn1c(-c2ccccc2)n[nH]c1=S)NCc1c[nH]cn1` yielded an inhibition of less than 30%.
Work on `O=C(O)[C@H](CCCn1c(-c2ccccc2)n[nH]c1=S)NCc1ccccn1` yielded an inhibition of less than 30%.
`O=C(O)[C@H](CCCn1c(-c2ccccc2)n[nH]c1=S)NCc1c[nH]c2ccccc12` gave an inhibition of less than 30%.
With `O=C(O)[C@H](CCCCn1c(-c2ccccc2)n[nH]c1=S)NCc1c[nH]cn1` the inhibition was less than 30%.
With `O=C(O)[C@H](CCCn1c(-c2ccccc2)n[nH]c1=S)NCc1cscn1` the inhibition was 43%.

Test system: not listed separately
Test: Inhibition of bacterial VIM-4 (unknown origin) expressed in Escherichia coli EXPRESS BL21(DE3) assessed as inhibition constant by measuring rate of substrate hydrolysis by UV-visible spectrophotometry
Set-up: species or system Bacteria
Conditions: not given
In short: as §1
`Cn1cncc1CN(Cc1c[nH]cn1)[C@@H](CCCn1c(-c2ccccc2)n[nH]c1=S)C(=O)O` gave a Ki of 3.8 µM.

Test system: Escherichia coli
Test: Antimicrobial activity against blaNDM-1-producing multidrug-resistant Escherichia coli SI-004 clinical isolate assessed as meropenem MIC at 32 ug/ml by broth microdilution method (reference value: 64 ug/ml)
Conditions: not given
For `O=C(O)[C@H](CCCn1c(-c2ccccc2)n[nH]c1=S)NCc1c[nH]cn1`, the MIC was 64 µg/mL.
Work on `Cn1cncc1CN(Cc1c[nH]cn1)[C@@H](CCCn1c(-c2ccccc2)n[nH]c1=S)C(=O)O` yielded an MIC of 32 µg/mL.

Test system: Bacteria
Test: Inhibition of bacterial VIM-1 (unknown origin) expressed in Escherichia coli EXPRESS BL21(DE3) assessed as inhibition constant by measuring rate of substrate hydrolysis at 100 uM by UV-visible spectrophotometry relative to control
Conditions: not given
In short: as §1
In the case of `Cc1[nH]cnc1CN[C@@H](CCCn1c(-c2ccccc2)n[nH]c1=S)C(=O)O`, the inhibition is reported as 51%.
For `O=C(O)[C@H](CCCn1c(-c2ccccc2)n[nH]c1=S)NCc1c[nH]cn1`, the inhibition was 53%.
With `O=C(O)[C@H](CCCn1c(-c2ccccc2)n[nH]c1=S)NCc1ccccn1` the inhibition was less than 30%.
Work on `O=C(O)[C@H](CCCn1c(-c2ccccc2)n[nH]c1=S)NCc1cscn1` yielded an inhibition of 55%.

Test system: Bacteria
Test: Inhibition of bacterial VIM-2 (unknown origin) expressed in Escherichia coli EXPRESS BL21(DE3) assessed as inhibition constant by measuring rate of substrate hydrolysis at 100 uM by UV-visible spectrophotometry relative to control
Conditions: not given
In short: as §1
With `O=C(O)[C@H](CCCn1c(-c2ccccc2)n[nH]c1=S)NCc1ccccc1` the inhibition was less than 30%.
For `Cc1[nH]cnc1CN[C@@H](CCCn1c(-c2ccccc2)n[nH]c1=S)C(=O)O`, the inhibition was less than 30%.
In the case of `O=C(O)[C@H](CCCn1c(-c2ccccc2)n[nH]c1=S)NCc1c[nH]cn1`, the inhibition is reported as less than 30%.
In the case of `O=C(O)[C@H](CCCn1c(-c2ccccc2)n[nH]c1=S)NCc1ccccn1`, the inhibition is reported as 44%.
`O=C(O)[C@H](CCCn1c(-c2ccccc2)n[nH]c1=S)NCc1c[nH]c2ccccc12` showed an inhibition of less than 30%.
Work on `O=C(O)[C@H](CCCCn1c(-c2ccccc2)n[nH]c1=S)NCc1c[nH]cn1` yielded an inhibition of 39%.
`O=C(O)[C@H](CCCn1c(-c2ccccc2)n[nH]c1=S)NCc1cscn1` showed an inhibition of less than 30%.

Test system: not listed separately
Test: Inhibition of bacterial NDM-1 (unknown origin) expressed in Escherichia coli EXPRESS BL21(DE3) assessed as inhibition constant by measuring rate of substrate hydrolysis by UV-visible spectrophotometry
Set-up: species or system Bacteria
Conditions: not given
In short: as §1
For `O=C(O)[C@H](CCCn1c(-c2ccccc2)n[nH]c1=S)NCc1ccccn1`, the Ki was 2 µM.
In the case of `O=C(O)[C@H](CCCCn1c(-c2ccccc2)n[nH]c1=S)NCc1c[nH]cn1`, the Ki is reported as 4 µM.
